Test results published in PubChem BioAssay.
Activity calls are given as the source filed them. Rule as the data show it, unless noted: active = inhibition above about 30%; inactive = the rest. Peptide text beside a SMILES is read from it.

Experiments:
[1] = molecular target: Pantothenate synthetase (Mycobacterium tuberculosis (strain ATCC 25618 / H37Rv)) (UniProt P9WIL5); test: Recombinant Mtb pantothenate synthetase (PanC) inhibitors, coupled enzyme, confirmatory (AID 375; call rule not given here;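 also: 0% = full reaction with vehicle and 100% = no enzyme background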); details: coupled enzyme assay; at 10 µM, stronger effect = higher value
[2] = reducers of endogenous Her2 protein level, primary screen, SKBR3 breast tumor cells, AlphaScreen, ATP viability (AID 461;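 active = Her2 level under about 52% in both replicate screens, with viability over 70% of control, limit read from the data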;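 as to Her2 level: lower value means less Her2 protein in the cells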;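 as to viability: percent of carrier control wells set as 100% viability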); details: 18-24 h, measured here: SKBR3 viability, ATP luminescence, at 10 µM
[3] = molecular target: Receptor tyrosine-protein kinase erbB-2 (Homo sapiens) (UniProt P04626); test: as above; details: 18-24 h, at 10 µM, stronger effect = lower value
[4] = SK-BR-3 cell growth inhibitors, pilot screen, 24 h, human (AID 572;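 active = viability at or below 10% of carrier control in both of two separate runs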;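 also: compound exposure lasted between 18 and 24 h rather than exactly 24 h; 100% = carrier-treated control wells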); details: SK-BR-3 viability, CellTiter-Glo luminescence, at 10 µM, stronger effect = lower value
[5] = HUVEC growth inhibition – cell-based, human, primary screen (AID 575;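 active = viability at or below 30% in both replicate assays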;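 also: 100% = median of untreated cell wells with 0.1% DMSO on each plate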); details: HUVEC proliferation, CellTiter-Glo luminescence, 72 h; at 10 µM; stronger effect = lower value
In short: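 Assay system: primary human umbilical vein endothelial cells / Buffer or medium: endothelial basal medium with 2% FBS plus growth supplements / Compound dosing: one dose, 10 µM final, 0.1% DMSO / Timing: 72 h treatment at 37 °C / Signal: CTG luminescence / Benchmarks: 32 DMSO-only cell-control wells (high), 32 MePR drug-control wells (low) per plate / Plate: collagen-coated 384-well format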

[6] = growth inhibitors of H69AR lung tumor, primary screen, human, duplicate replicates (AID 580;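 active = viability at or under a set limit in both replicates, limit being median viability minus 3 SD, cut at about 48% in these data, passing the limit was not always enough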;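 also: 100% = mean luminescence of untreated wells and 0% = no signal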); details: H69AR lung tumor cells viability, ATP luminescence, 72 h; at 10 µM; stronger effect = lower value
[7] = reversal of MRP1-mediated doxorubicin resistance, pilot screen, H69AR cells, doxorubicin co-treatment (AID 601;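 active = viability loss from added drug above about 55%, and viability with drug at most 40%, in both replicates, limit read from the data, passing the limit was not always enough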); details: CellTiter-Glo, 72 h, at 10 µM; for differential viability (reversal): stronger effect = higher value
[8] = 384-well plate pilot, post-Golgi transport modulator project, inhibition of yeast transport mutant growth (AID 636; in the data active = inhibition above about 31%); details: absorbance 615 nm, about 18 h, stronger effect = higher value
[9] = growth suppression of yeast trafficking mutant, preliminary HTS, modulators of trafficking downstream of Golgi apparatus project, 1536-format plate, OD 615 nm (AID 637); details: yeast transport mutant growth, absorbance 615 nm, 18 h; stronger effect = higher value
[10] = H69AR cells + 2 uM doxorubicin, measured here: viability with 2 uM doxorubicin, stronger effect = lower value
[11] = H69AR cells, compound alone cytotoxicity

Receptor tyrosine-protein kinase erbB-2 (Homo sapiens), sequence (P04626 whole entry, looked up): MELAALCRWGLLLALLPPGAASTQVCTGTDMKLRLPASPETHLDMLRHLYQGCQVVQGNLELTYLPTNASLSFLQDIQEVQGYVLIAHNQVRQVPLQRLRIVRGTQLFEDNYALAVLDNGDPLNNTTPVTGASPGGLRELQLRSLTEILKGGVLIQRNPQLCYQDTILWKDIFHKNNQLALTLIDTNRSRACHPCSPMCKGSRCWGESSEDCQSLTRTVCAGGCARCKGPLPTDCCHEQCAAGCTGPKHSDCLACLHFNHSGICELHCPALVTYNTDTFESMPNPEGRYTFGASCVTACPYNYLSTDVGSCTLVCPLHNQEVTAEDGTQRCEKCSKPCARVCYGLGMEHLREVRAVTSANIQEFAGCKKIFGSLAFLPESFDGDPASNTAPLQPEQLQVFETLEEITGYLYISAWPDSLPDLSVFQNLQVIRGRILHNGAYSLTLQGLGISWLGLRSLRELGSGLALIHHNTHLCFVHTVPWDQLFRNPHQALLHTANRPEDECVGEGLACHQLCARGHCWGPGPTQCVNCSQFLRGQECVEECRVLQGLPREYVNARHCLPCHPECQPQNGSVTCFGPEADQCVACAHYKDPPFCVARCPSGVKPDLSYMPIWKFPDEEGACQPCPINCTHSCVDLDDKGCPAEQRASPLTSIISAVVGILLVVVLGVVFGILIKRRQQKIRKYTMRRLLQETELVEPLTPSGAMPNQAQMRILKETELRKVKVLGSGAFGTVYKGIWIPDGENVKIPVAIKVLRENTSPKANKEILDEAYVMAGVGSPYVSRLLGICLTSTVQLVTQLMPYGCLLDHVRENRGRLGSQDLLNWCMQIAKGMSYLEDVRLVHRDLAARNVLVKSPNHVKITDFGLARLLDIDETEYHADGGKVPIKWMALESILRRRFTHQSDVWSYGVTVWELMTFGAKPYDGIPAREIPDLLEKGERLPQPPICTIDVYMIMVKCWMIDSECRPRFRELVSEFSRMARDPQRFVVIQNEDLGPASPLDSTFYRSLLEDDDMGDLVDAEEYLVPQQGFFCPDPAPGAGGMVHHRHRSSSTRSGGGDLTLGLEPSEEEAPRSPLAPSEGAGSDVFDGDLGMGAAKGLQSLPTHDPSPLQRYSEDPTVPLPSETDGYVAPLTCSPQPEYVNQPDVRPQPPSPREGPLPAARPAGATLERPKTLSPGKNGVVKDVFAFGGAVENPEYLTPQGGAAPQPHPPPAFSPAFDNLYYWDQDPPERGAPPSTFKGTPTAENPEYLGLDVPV
Pantothenate synthetase (Mycobacterium tuberculosis (strain ATCC 25618 / H37Rv)), sequence (P9WIL5 whole entry, looked up): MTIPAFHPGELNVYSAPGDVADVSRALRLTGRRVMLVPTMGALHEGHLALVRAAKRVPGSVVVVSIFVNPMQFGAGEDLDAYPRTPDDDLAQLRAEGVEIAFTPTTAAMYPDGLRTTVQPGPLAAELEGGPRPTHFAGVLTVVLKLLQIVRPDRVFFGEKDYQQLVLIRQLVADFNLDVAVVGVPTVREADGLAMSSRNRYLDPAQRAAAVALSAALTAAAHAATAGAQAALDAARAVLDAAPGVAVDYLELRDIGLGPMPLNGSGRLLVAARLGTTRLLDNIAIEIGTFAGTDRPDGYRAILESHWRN

For `COc1ccc(C(=O)C(C)(C)NO)cc1`, which inhibition [1] is on record?
Its inhibition is 0% (inactive).

And the viability [2]?
The viability was 108%.

What about the Her2 level [3] of the same compound?
Its Her2 level is 100% (inactive).

And the viability [4]?
The viability was 108% (inactive).

What about the viability [5] of the same compound?
The viability was 99.9% (inactive).

And the viability [6]?
The viability was 86.5% (inactive).

And the differential viability (reversal) ([7]; H69AR cells + 2 uM doxorubicin)?
Its differential viability (reversal) is -2.28% (inactive).

And the viability [7, 10]?
Its viability is 88.8%.

What about the viability [7, 11] of the same compound?
The viability was 86.5%.

What about the inhibition [8] of the same compound?
Its inhibition is -6.49% (inactive).

What about the inhibition [9] of the same compound?
Its inhibition is 0.48% (inactive).

Which inhibition [1] does the source give for `CCOC(=O)c1cccc([P+](=O)O)c1` here?
Its inhibition is 0% (inactive).

What about the viability [2] of the same compound?
The viability was 92.5%.

And the Her2 level [3]?
The Her2 level was 114% (inactive).

What about the viability [4] of the same compound?
The viability was 92.5% (inactive).

And the viability [5]?
The viability was 96.3% (inactive).

What about the viability [6] of the same compound?
Its viability is 96.5% (inactive).

What about the differential viability (reversal) ([7]; H69AR cells + 2 uM doxorubicin) of the same compound?
Its differential viability (reversal) is -0.595% (inactive).

What about the viability [7, 10] of the same compound?
Its viability is 97.1%.

And the viability [7, 11]?
Its viability is 96.5%.

What about the inhibition [8] of the same compound?
The inhibition was 3.95% (inactive).

And the inhibition [9]?
Its inhibition is -9.03% (inactive).

Which results are given for `COc1ccc(CCNC(=O)c2c(N)n(CCN3CCOCC3)c3nc4ccccc4nc23)cc1`?
inhibition [1]: 0% (inactive); viability [2]: 104%; Her2 level [3]: 87.5% (inactive); viability [4]: 104% (inactive); viability [6]: 19.3% (active); differential viability (reversal) ([7]; H69AR cells + 2 uM doxorubicin): -20.5% (inactive); viability [7, 10]: 39.8%; viability [7, 11]: 19.3%; inhibition [8]: 3.82% (inactive); inhibition [9]: 1.82% (inactive)

For `CC1=C(C(=O)OC(C)C)[C@]2(C(=O)N(CC(N)=O)c3ccccc32)C(C#N)=C(N)O1`, which inhibition [1] is on record?
Its inhibition is 3% (inactive).

And the viability [2]?
The viability was 92%.

And the Her2 level [3]?
Its Her2 level is 85.5% (inactive).

What about the viability [4] of the same compound?
Its viability is 92% (inactive).

And the viability [5]?
Its viability is 110% (inactive).

And the viability [6]?
Its viability is 113% (inactive).

And the differential viability (reversal) ([7]; H69AR cells + 2 uM doxorubicin)?
Its differential viability (reversal) is 15.5% (inactive).

And the viability [7, 10]?
Its viability is 97.5%.

And the viability [7, 11]?
The viability was 113%.

What about the inhibition [8] of the same compound?
The inhibition was -6.8% (inactive).

And the inhibition [9]?
The inhibition was 19.5% (inactive).

What does the source list for `CCC(=NCC1CCCO1)c1c(O)n(Cc2ccccc2)c(=O)[nH]c1=O` (configuration not stated)?
inhibition [1]: 0% (inactive); viability [4]: 91% (inactive); viability [5]: 107% (inactive); viability [6]: 86.3% (inactive); differential viability (reversal) ([7]; H69AR cells + 2 uM doxorubicin): -0.335% (inactive); viability [7, 10]: 86.7%; viability [7, 11]: 86.3%; inhibition [8]: -4.29% (inactive); inhibition [9]: 1.48% (inactive)

For `C[C@]12CCC(=O)C=C1CC[C@@H]1[C@@H]2CC[C@]2(C)C(=O)CC[C@@H]12`, which inhibition [1] is on record?
Its inhibition is 0% (inactive).

And the viability [4]?
Its viability is 79% (inactive).

And the viability [5]?
The viability was 76.8% (inactive).

And the viability [6]?
The viability was 85.3% (inactive).

And the differential viability (reversal) ([7]; H69AR cells + 2 uM doxorubicin)?
The differential viability (reversal) was -1.5% (inactive).

What about the viability [7, 10] of the same compound?
The viability was 86.8%.

And the viability [7, 11]?
The viability was 85.3%.

What about the inhibition [8] of the same compound?
Its inhibition is -3.38% (inactive).

What about the inhibition [9] of the same compound?
The inhibition was -0.83% (inactive).

For `CC(C)C[C@H](NC(=O)[C@@H]1CCCN1C(=O)[C@@H](N)Cc1ccc(O)cc1)C(=O)NCC(N)=O` (H-YPLG-NH2), which inhibition [1] is on record?
The inhibition was 0% (inactive).

And the viability [4]?
The viability was 105% (inactive).

And the viability [5]?
Its viability is 96.2% (inactive).

And the viability [6]?
The viability was 97.6% (inactive).

And the differential viability (reversal) ([7]; H69AR cells + 2 uM doxorubicin)?
The differential viability (reversal) was 0.84% (inactive).

What about the viability [7, 10] of the same compound?
The viability was 96.8%.

What about the viability [7, 11] of the same compound?
The viability was 97.6%.

And the inhibition [8]?
The inhibition was -2.73% (inactive).

And the inhibition [9]?
The inhibition was 0.33% (inactive).

Which results are given for `Cc1ccc2nc(N3CCN(C)CC3)[nH]c2c1`?
inhibition [1]: 0% (inactive); viability [4]: 111% (inactive); viability [5]: 90.4% (inactive); viability [6]: 93.6% (inactive); differential viability (reversal) ([7]; H69AR cells + 2 uM doxorubicin): 2.07% (inactive); viability [7, 10]: 91.5%; viability [7, 11]: 93.6%; inhibition [8]: 1.64% (inactive); inhibition [9]: -1.13% (inactive)

What does the source list for `CNP1(NC)=NC(C(F)(F)F)=NC(C(F)(F)F)=N1`?
inhibition [1]: 3% (inactive); viability [4]: 95% (inactive); viability [5]: 124% (inactive); viability [6]: 98.1% (inactive); differential viability (reversal) ([7]; H69AR cells + 2 uM doxorubicin): 6.97% (inactive); viability [7, 10]: 91.2%; viability [7, 11]: 98.1%; inhibition [8]: -6.99% (inactive); inhibition [9]: 4.36% (inactive)

Which results are given for `CNCC(O)c1ccc(O)cc1` (configuration not stated)?
inhibition [1]: 0% (inactive); viability [4]: 120% (inactive); viability [5]: 95.6% (inactive); viability [6]: 102% (inactive); differential viability (reversal) ([7]; H69AR cells + 2 uM doxorubicin): 15.7% (inactive); viability [7, 10]: 85.9%; viability [7, 11]: 102%; inhibition [8]: -1.82% (inactive); inhibition [9]: 8.83% (inactive)

Which inhibition [1] does the source give for `CCOCC(=O)NC1CCSC1=O` (configuration not stated) here?
Its inhibition is 0% (inactive).

And the viability [4]?
Its viability is 74% (inactive).

And the viability [5]?
The viability was 99.4% (inactive).

And the viability [6]?
Its viability is 93.8% (inactive).

What about the differential viability (reversal) ([7]; H69AR cells + 2 uM doxorubicin) of the same compound?
Its differential viability (reversal) is 0.265% (inactive).

And the viability [7, 10]?
The viability was 93.6%.

And the viability [7, 11]?
The viability was 93.8%.

And the inhibition [8]?
The inhibition was -9.45% (inactive).

And the inhibition [9]?
The inhibition was 5.16% (inactive).

Which results are given for `CC(C)[C@@]1(NC(=O)[C@@H]2C[C@@H]3c4cccc5[nH]cc(c45)C[C@H]3N(C)C2)O[C@@]2(O)[C@@H]3CCCN3C(=O)[C@H](Cc3ccccc3)N2C1=O`?
inhibition [1]: 4% (inactive); viability [4]: 111% (inactive); viability [5]: 4.38% (active); viability [6]: 73.8% (inactive); differential viability (reversal) ([7]; H69AR cells + 2 uM doxorubicin): -3.47% (inactive); viability [7, 10]: 77.3%; viability [7, 11]: 73.8%; inhibition [8]: -1.56% (inactive); inhibition [9]: -1.67% (inactive)

Which inhibition [1] does the source give for `O=c1[nH]c(=O)n(-c2cccc3ccccc23)c(O)c1C=NCCCn1ccnc1` here?
Its inhibition is 0% (inactive).

And the viability [4]?
The viability was 63% (inactive).

And the viability [5]?
The viability was 101% (inactive).

What about the viability [6] of the same compound?
The viability was 102% (inactive).

And the differential viability (reversal) ([7]; H69AR cells + 2 uM doxorubicin)?
Its differential viability (reversal) is 10% (inactive).

What about the viability [7, 10] of the same compound?
Its viability is 92%.

What about the viability [7, 11] of the same compound?
The viability was 102%.

What about the inhibition [8] of the same compound?
The inhibition was -5.21% (inactive).

What about the inhibition [9] of the same compound?
Its inhibition is 1.27% (inactive).

Which results are given for `COP(=O)(OC)C(O)C(Cl)(Cl)Cl` (configuration not stated)?
inhibition [1]: 0% (inactive); viability [4]: 122% (inactive); viability [5]: 95.5% (inactive); viability [6]: 82.6% (inactive); differential viability (reversal) ([7]; H69AR cells + 2 uM doxorubicin): -3.13% (inactive); viability [7, 10]: 85.7%; viability [7, 11]: 82.6%; inhibition [8]: -1.56% (inactive); inhibition [9]: -3.83% (inactive)

With `NCC(CC(=O)O)c1ccc(Cl)cc1` (configuration not stated) as the compound, how does the inhibition [1] read?
The inhibition was 0% (inactive).

What about the viability [4] of the same compound?
Its viability is 83% (inactive).

And the viability [5]?
Its viability is 78.3% (inactive).

And the viability [6]?
The viability was 106% (inactive).

What about the differential viability (reversal) ([7]; H69AR cells + 2 uM doxorubicin) of the same compound?
Its differential viability (reversal) is -1.38% (inactive).

What about the viability [7, 10] of the same compound?
The viability was 107%.

What about the viability [7, 11] of the same compound?
Its viability is 106%.

And the inhibition [8]?
The inhibition was -1.43% (inactive).

What about the inhibition [9] of the same compound?
Its inhibition is 4.67% (inactive).
